For assay [1], the system named is NB-4. The assay can be described thus: Induction of cell differentiation in human NB4 cells assessed as induction of induction of cell surface marker CD14 expression at 1 nM after 48 hrs. Format: functional, cell-based. The method, boiled down:
(§1)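 NB4 human promyelocytic leukemia cells kept in log-phase suspension in RPMI 1640 with 10% […] iron-supplemented bovine calf serum, 37 °C, 5% CO₂. Exposed to compounds at 1 nM for 48 h; 1 × 10⁶ cells washed twice in PBS, then labelled with MY4-RD1 and Mo1-FITC antibodies to measure surface CD14 and CD11b expression.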

Assay [2] has as its system NB-4. In words: Induction of cell differentiation in human NB4 cells assessed as induction of induction of cell surface marker CD11b expression at 1 nM after 48 hrs. The format is functional, cell-based. An outline of the steps: as §1
Assay [3] in a line: Antiproliferative activity against human MCF10CA1a after 3 days by [3H]thymidine uptake assay. Format: functional.

pIC50: −log10 of the molar value. Active and inactive are the calls of the source. The calls are words filed in the database; no cut-off is given here.

Data on 25 compounds can be found in ChEMBL document CHEMBL1152439, “Calcitriol derivatives with two different side chains at C-20. V. Potent inhibitors of mammary carcinogenesis and inducers of leukemia differentiation” (J Med Chem, 2009).

As usually defined, the pIC50 is the negative decadic logarithm of the IC50, by convention in mol/L. Low readings indicate a large IC50, high ones a small IC50.

As for `C=C1/C(=C\C=C2/CCC[C@]3(C)[C@@H]([C@@H](C/C=C\C(O)(C(F)(F)F)C(F)(F)F)CCCC(C)(C)O)CC[C@@H]23)C[C@@H](O)C[C@@H]1O`, the outcome with NB-4 [1] (tested as the 2H-labelled form) and with NB-4 [2] (tested as the 2H-labelled form) was Active.
`CC(C)(O)CCC[C@H](CC#CC(O)(C(F)(F)F)C(F)(F)F)[C@H]1CC[C@H]2/C(=C/C=C3C[C@@H](O)C[C@H](O)C3)CCC[C@]12C`: the result in the assay on NB-4 [1] (tested as the 2H-labelled form) and with NB-4 [2] (tested as the 2H-labelled form) was Active.
Regarding `C=C1/C(=C\C=C2/CCC[C@]3(C)[C@@H]([C@H](C)CCCC(C)(C)O)CC[C@@H]23)C[C@@H](O)C[C@@H]1O`, the outcome in the assay with NB-4 [1] and in the assay with NB-4 [2] was Active.
In assay [3], `[2H]C([2H])([2H])C(O)(CCC[C@H](CC#CC(O)(C(F)(F)F)C(F)(F)F)[C@H]1CC[C@H]2/C(=C/C=C3/C[C@@H](O)C[C@H](F)C3=C)CCC[C@]12C)C([2H])([2H])[2H]` showed a pIC50 of 8.80.
Same read-out and setting: as for `[2H]C([2H])([2H])C(O)(CCC[C@H](C/C=C\C(O)(C(F)(F)F)C(F)(F)F)[C@H]1CC[C@H]2/C(=C/C=C3C[C@@H](O)C[C@H](O)C3)CCC[C@]12C)C([2H])([2H])[2H]`, the figure is 9.37.
As to `[2H]C([2H])([2H])C(O)(CCC[C@@H](C/C=C\C(O)(C(F)(F)F)C(F)(F)F)[C@H]1CC[C@H]2/C(=C/C=C3/C[C@@H](O)C[C@H](F)C3=C)CCC[C@]12C)C([2H])([2H])[2H]`, the negative-log IC50 (pIC50) in assay [3] is below 8.00.
`[2H]C([2H])([2H])C(O)(CCC[C@H](C/C=C\C(O)(C(F)(F)F)C(F)(F)F)[C@H]1CC[C@H]2/C(=C/C=C3/C[C@@H](O)C[C@H](F)C3=C)CCC[C@]12C)C([2H])([2H])[2H]` had a pIC50 in assay [3] of 8.16.
As to `C=C1/C(=C\C=C2/CCC[C@]3(C)[C@@H]([C@H](C/C=C\C(O)(C(F)(F)F)C(F)(F)F)CCCC(C)(C)O)CC[C@@H]23)C[C@@H](O)C[C@@H]1O`, the outcome with NB-4 [1] (tested as the 2H-labelled form) and in the assay with NB-4 [2] (tested as the 2H-labelled form) was Active.
`[2H]C([2H])([2H])C(O)(CCC[C@@H](CC#CC(O)(C(F)(F)F)C(F)(F)F)[C@H]1CC[C@H]2/C(=C/C=C3/C[C@@H](O)C[C@H](F)C3=C)CCC[C@]12C)C([2H])([2H])[2H]` showed a negative-log IC50 (pIC50) in assay [3] of 9.25.
The same measure, in the same setting: under `[2H]C([2H])([2H])C(O)(CCC[C@H](CC#CC(O)(C(F)(F)F)C(F)(F)F)[C@H]1CC[C@H]2/C(=C/C=C3/C[C@@H](O)C[C@H](O)C3=C)CCC[C@]12C)C([2H])([2H])[2H]` stands 10.28; under `[2H]C([2H])([2H])C(O)(CCC[C@@H](CC#CC(O)(C(F)(F)F)C(F)(F)F)[C@H]1CC[C@H]2/C(=C/C=C3C[C@@H](O)C[C@H](O)C3)CCC[C@]12C)C([2H])([2H])[2H]`, 9.92.
With `C=C1/C(=C\C=C2/CCC[C@]3(C)[C@@H]([C@@H](C/C=C\C(O)(C(F)(F)F)C(F)(F)F)CCCC(C)(C)O)CC[C@@H]23)C[C@@H](O)C[C@@H]1F`, the result in the assay with NB-4 [1] (tested as the 2H-labelled form) and in the assay with NB-4 [2] (tested as the 2H-labelled form) was Active.
In turn, `[2H]C([2H])([2H])C(O)(CCC[C@H](CC#CC(O)(C(F)(F)F)C(F)(F)F)[C@H]1CC[C@H]2/C(=C/C=C3C[C@@H](O)C[C@H](O)C3)CCC[C@]12C)C([2H])([2H])[2H]` had a pIC50 in assay [3] of 9.72.
For the compound `C=C1/C(=C\C=C2/CCC[C@]3(C)[C@@H]([C@@H](CC#CC(O)(C(F)(F)F)C(F)(F)F)CCCC(C)(C)O)CC[C@@H]23)C[C@@H](O)C[C@@H]1O`, the outcome with NB-4 [1] (tested as the 2H-labelled form) and in the assay on NB-4 [2] (tested as the 2H-labelled form) was Active.
In assay [3], `[2H]C([2H])([2H])C(O)(CCC[C@@H](CC#CC(O)(C(F)(F)F)C(F)(F)F)[C@H]1CC[C@H]2/C(=C/C=C3/C[C@@H](O)C[C@H](O)C3=C)CCC[C@]12C)C([2H])([2H])[2H]` gave a pIC50 of 10.21.
With `CC(C)(O)CCC[C@@H](CC#CC(O)(C(F)(F)F)C(F)(F)F)[C@H]1CC[C@H]2/C(=C/C=C3C[C@@H](O)C[C@H](O)C3)CCC[C@]12C`, the outcome in the assay on NB-4 [1] (tested as the 2H-labelled form) and with NB-4 [2] (tested as the 2H-labelled form) was Active.
For `C=C1/C(=C\C=C2/CCC[C@]3(C)[C@@H]([C@@H](CC#CC(O)(C(F)(F)F)C(F)(F)F)CCCC(C)(C)O)CC[C@@H]23)C[C@@H](O)C[C@@H]1F`, the outcome in the assay with NB-4 [1] (tested as the 2H-labelled form) and with NB-4 [2] (tested as the 2H-labelled form) was Active.
In turn, `[2H]C([2H])([2H])C(O)(CCC[C@@H](C/C=C\C(O)(C(F)(F)F)C(F)(F)F)[C@H]1CC[C@H]2/C(=C/C=C3C[C@@H](O)C[C@H](O)C3)CCC[C@]12C)C([2H])([2H])[2H]` gave a negative-log IC50 (pIC50) in assay [3] of 8.49.
For the compound `[2H]C([2H])([2H])C(O)(CCC[C@H](C/C=C\C(O)(C(F)(F)F)C(F)(F)F)[C@H]1CC[C@H]2/C(=C/C=C3/C[C@@H](O)C[C@H](O)C3=C)CCC[C@]12C)C([2H])([2H])[2H]`, the negative-log IC50 (pIC50) in assay [3] is 9.25.
On to `C=C1/C(=C\C=C2/CCC[C@]3(C)[C@@H]([C@H](CC#CC(O)(C(F)(F)F)C(F)(F)F)CCCC(C)(C)O)CC[C@@H]23)C[C@@H](O)C[C@@H]1F`, for which the outcome in the assay on NB-4 [1] (tested as the 2H-labelled form) and with NB-4 [2] (tested as the 2H-labelled form) was Active.
`[2H]C([2H])([2H])C(O)(CCC[C@@H](C/C=C\C(O)(C(F)(F)F)C(F)(F)F)[C@H]1CC[C@H]2/C(=C/C=C3/C[C@@H](O)C[C@H](O)C3=C)CCC[C@]12C)C([2H])([2H])[2H]` gave a pIC50 in assay [3] of 8.80.
For `CC(C)(O)CCC[C@@H](C/C=C\C(O)(C(F)(F)F)C(F)(F)F)[C@H]1CC[C@H]2/C(=C/C=C3C[C@@H](O)C[C@H](O)C3)CCC[C@]12C`, the result in the assay with NB-4 [1] (tested as the 2H-labelled form) and in the assay with NB-4 [2] (tested as the 2H-labelled form) was Active.
As to `C=C1/C(=C\C=C2/CCC[C@]3(C)[C@@H]([C@H](C/C=C\C(O)(C(F)(F)F)C(F)(F)F)CCCC(C)(C)O)CC[C@@H]23)C[C@@H](O)C[C@@H]1F`, the result in the assay with NB-4 [1] (tested as the 2H-labelled form) and with NB-4 [2] (tested as the 2H-labelled form) was Active.
`C=C1/C(=C\C=C2/CCC[C@]3(C)[C@@H]([C@H](CC#CC(O)(C(F)(F)F)C(F)(F)F)CCCC(C)(C)O)CC[C@@H]23)C[C@@H](O)C[C@@H]1O`: the outcome in the assay with NB-4 [1] (tested as the 2H-labelled form) and in the assay with NB-4 [2] (tested as the 2H-labelled form) was Active.
Regarding `CC(C)(O)CCC[C@H](C/C=C\C(O)(C(F)(F)F)C(F)(F)F)[C@H]1CC[C@H]2/C(=C/C=C3C[C@@H](O)C[C@H](O)C3)CCC[C@]12C`, the outcome in the assay on NB-4 [1] (tested as the 2H-labelled form) and in the assay on NB-4 [2] (tested as the 2H-labelled form) was Active.
